Screening results: PubChem, The Scripps Research Institute Molecular Screening Center
DAGLB inhibitor: diacylglycerol lipase beta (human) inhibition. HEK293T DAGLB membrane lysate, EnzChek fluorogenic substrate. inhibition, % at 5.17 µM. 340,000 compounds, 0.059% hits. AID 504411; in the data active means inhibition above about 34%;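 further: 0% = enzyme with vehicle and 100% = wells lacking enzyme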
ABHD4 inh: ABHD4 (mouse) inhibition, primary FP screen; Q8VD66; purified mABHD4, FP-Rh probe fluorescence polarization; inhibition, % at 8.92 µM; 370,000 compounds, 0.54% hits;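 active means inhibition exceeding the mean over every tested compound plus 3 SD, cut at about 30% in these data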;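 further: 0% = plate median of compound wells and 100% = S159A mutant with DMSO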
Target sequence (Q8VD66 whole entry, looked up): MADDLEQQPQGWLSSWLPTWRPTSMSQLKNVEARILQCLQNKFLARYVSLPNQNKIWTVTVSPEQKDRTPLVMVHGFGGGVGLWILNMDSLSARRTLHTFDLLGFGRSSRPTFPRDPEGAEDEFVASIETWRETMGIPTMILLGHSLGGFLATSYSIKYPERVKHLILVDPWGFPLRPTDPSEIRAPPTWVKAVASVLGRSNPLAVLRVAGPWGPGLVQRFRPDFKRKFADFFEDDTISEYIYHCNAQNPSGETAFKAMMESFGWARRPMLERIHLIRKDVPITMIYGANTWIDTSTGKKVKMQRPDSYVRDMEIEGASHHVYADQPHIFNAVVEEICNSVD
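Assay system: mouse ABHD4 enzyme, wild type / Also added: fluorescent activity-based probe FP-Rh / Doses: single nominal dose of 8.92 µM, 0.89% DMSO final / Timing: 45 min compound pre-incubation plus 60 min probe step, 25 °C / Signal: FP readout, ex 525 nm / em 598 nm / Control set: S159A mutant/DMSO as 100%, compound-well median as 0%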
HTRA1 inhibitor: HTRA1 (human) protease inhibition; Q92743; recombinant HTRA1, FP-rhodamine activity-based probe, fluorescence polarization; inhibition, % at 5.96 µM; 340,000 compounds, 0.5% hits; AID 504803; in the data active means inhibition above about 36%;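 further: 0% = enzyme with DMSO and 100% = wells lacking enzyme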
rCAG binder: binds r(CAG) RNA repeats | r(CAG) RNA repeat, TO-PRO-1 dye displacement fluorescence | inhibition, % at 3 µM | 370,000 compounds, 1.3% hits | AID 651821;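 active means inhibition above the plate cutoff, the mean of all test compounds on that plate plus 3 SD, cut at about 35% in these data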;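 further: 0% = DMSO alone and 100% = 100 µM mitoxantrone as full dye displacement; higher means more dye released from RNA so lower well fluorescence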
PRMT1 inh: blocks human protein arginine methyltransferase 1. Q99873. recombinant PRMT1, activity-based probe fluorescence polarization. inhibition, % at 2.79 µM. 370,000 compounds, 1.3% hits;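 active means inhibition above about 21% made by adding two undisclosed values, limit read from the data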
Target sequence (Q99873 whole entry, looked up): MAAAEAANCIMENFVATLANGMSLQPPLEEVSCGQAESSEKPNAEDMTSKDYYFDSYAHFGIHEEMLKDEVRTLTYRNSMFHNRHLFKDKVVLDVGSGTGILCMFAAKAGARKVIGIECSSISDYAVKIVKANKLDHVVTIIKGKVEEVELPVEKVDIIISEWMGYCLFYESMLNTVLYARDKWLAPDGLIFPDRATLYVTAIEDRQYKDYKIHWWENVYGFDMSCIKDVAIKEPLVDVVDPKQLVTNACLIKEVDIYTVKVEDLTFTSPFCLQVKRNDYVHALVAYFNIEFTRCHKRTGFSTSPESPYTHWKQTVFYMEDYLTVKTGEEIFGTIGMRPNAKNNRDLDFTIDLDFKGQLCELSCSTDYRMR
LEDGF integ inh: blocks HIV-1 LEDGF/p75-dependent DNA integration. TR-FRET IN-LEDGF/p75 DNA integration, Eu/Cy5. inhibition, % at 3.7 µM. 370,000 compounds, 0.64% hits;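 active means inhibition above the screen-wide mean plus 3 SD, cut at about 13% in these data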;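 further: signal is the Cy5 over europium emission ratio at 671 and 618 nm; 0% = plate median of compound wells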
PRMT1 confirm: PRMT1 (human) inhibition, FP confirmation | shares compounds with PRMT1 inh | recombinant His-PRMT1, activity-based probe fluorescence polarization | inhibition, % at 2.79 µM | 3,300 compounds, 42% hits | AID 687036;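 active means mean inhibition across replicates above the hit cutoff derived for the earlier primary screen, cut at about 22% in these data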
* hit, by the source's call; . = not tested or not shown. Rows were chosen to be rich in hits. Some 3.2% of all compounds tested hit in one or more screens of this group.

SMILES | DAGLB inhibitor | ABHD4 inh | HTRA1 inhibitor | rCAG binder | PRMT1 inh | LEDGF integ inh | PRMT1 confirm
C[N+](C)(CCOc1ccccc1)Cc1ccccc1 | 2.5 | 27.6 | 3.7 | 11.5 | 10.9 | 2.8 | .
CC(C)[C@H](NC(=O)[C@@H]1CSC2c3ccccc3C(=O)N21)C(=O)NC1CCCCC1 (some centres not stated) | 2.5 | 1.8 | -7.7 | -2.8 | 1.2 | -3.9 | .
CCc1ccc[n+](-c2[nH]c(=O)sc2/C=N/NC([S-])=Nc2ccccc2)c1 | -6.4 | 24.0 | 11.7 | -99.5 | 86.9* | -1.1 | 40.0*
O=c1oc([C@@H](O)c2ccccc2)cc2ccccc12 | 0.8 | -1.2 | -5.4 | 2.5 | 1.9 | 3.1 | .
O=S(=O)(Nc1cccc(-n2cnnn2)c1)c1ccccc1 | -1.1 | 1.6 | -1.1 | 3.9 | -2.3 | 4.6 | .
Cc1noc(COc2ccc(OCc3nc(C)no3)cc2)n1 | -4.8 | -14.4 | 4.7 | 3.2 | 2.9 | 2.0 | .
Cc1ccc(N2C(=O)C3C4C=CC(CNC(=S)Nc5ccc(F)cc5)(O4)C3C2=O)cc1 (configuration not stated) | -0.7 | 0.8 | -8.2 | 4.6 | 80.4* | 1.4 | 40.9*
Cc1cc(SCC(=O)NN)c2cc(Br)ccc2n1 | -1.6 | 15.4 | 2.5 | 9.3 | 63.9* | -2.4 | 60.2*
COc1ccc(-n2ncc3c(NCC(C)C)ncnc32)cc1 | -0.2 | -9.4 | -3.0 | -4.4 | 0.6 | 3.1 | .
Cc1cccc(-c2cccc3c4c([nH]c23)[C@@H]2C[C@H](N(C)C(=S)NCCc3ccccc3)[C@H]([C@H](C)O)CN2CC4)c1 | . | -2.5 | . | 7.7 | 2.7 | 3.5 | .
O=[N+]([O-])c1ccccc1SN(Cc1ccccc1)c1ccccn1 | -5.1 | -3.4 | -7.4 | -0.5 | 4.7 | -3.5 | .
COc1ccc(-n2sc3ccccc3c2=O)cc1 | 2.7 | 15.9 | 1.7 | 2.2 | 82.5* | -1.2 | 82.3*
CCCCn1nc2cc(C(=O)NCCCCc3ccccc3)ccc2c1OCC | 0.4 | 2.6 | -18.6 | -7.4 | -1.1 | -0.8 | .
CCN1C(=O)[C@H]2[C@H]3CN=C(SCC(=O)c4ccccc4)N3[C@@](CC)(C(=O)OC)[C@H]2C1=O | 0.8 | 1.1 | 0.2 | 2.8 | 69.0* | -3.4 | 44.4*
COc1cc(OC)cc(-n2c3nc4ccccc4nc3c3c(=O)n(CC4CCCO4)cnc32)c1 (configuration not stated) | . | -6.6 | . | -1.4 | 0.6 | -0.6 | .
CN(C)CCCN(C(=O)c1ccc(S(=O)(=O)N2CCc3ccccc32)cc1)c1nc2c(Cl)cccc2s1 | -3.2 | 11.6 | -26.1 | 2.3 | 32.8* | -0.5 | 7.7
CCCC(=O)NC(c1ccc(N(C)C)cc1)c1ccc2cccnc2c1O (configuration not stated) | 15.4 | 16.3 | 35.1 | -0.4 | 0.3 | -2.5 | .
N#CC1=C2SCN(Cc3ccccc3)CN2C(=O)CC1c1ccccc1F (configuration not stated) | -3.8 | . | -11.1 | . | . | . | .
O=C(CSc1nc(O)cc(=O)[nH]1)N1CCCc2ccccc21 | 0.9 | 2.2 | -1.6 | 21.0 | 25.6* | 0.1 | 6.8
CCOC(=O)c1ccc(NC(=O)c2cccc(S(=O)(=O)N3CCN(C(C)=O)CC3)c2)cc1 | -1.1 | -3.5 | -0.1 | 6.5 | 0.1 | 2.0 | .
C=CCn1c(=O)[nH]c2nc3cc(N=CN(C)C)c(C)cc3nc2c1=O | -28.4 | 0.0 | 2.8 | -87.3 | 30.6* | -3.1 | 75.4*
CCN(CC)C(=O)c1sc2nc(-c3cccs3)cc(-c3cccs3)c2c1N | -3.4 | -0.9 | -29.1 | 15.3 | 56.8* | 5.6 | 12.7
CCCCOc1ccc(C(=O)N/C(=C\c2cccc([N+](=O)[O-])c2)C(=O)OCCC)cc1 | -0.9 | 2.2 | 0.1 | 4.3 | 0.1 | -4.2 | .
Cn1nnnc1Sc1ncnc2scc(-c3ccc[nH]3)c12 | 4.0 | 9.8 | -5.2 | 3.2 | 30.9* | 2.3 | 2.0
CC(C)(C)C(=O)OC/C(N)=N/OC(=O)c1ccccc1 | 0.8 | 7.5 | -5.5 | -2.0 | -2.0 | 2.9 | .
SMILES | DAGLB inhibitor | ABHD4 inh | HTRA1 inhibitor | rCAG binder | PRMT1 inh | LEDGF integ inh | PRMT1 confirm
CC1(C)OC(=O)C(=CNc2cccc(C(=O)O)c2)C(=O)O1 | 1.8 | -0.3 | 0.7 | 2.1 | 2.5 | -1.9 | .
COc1cccc(CN(C)C(=O)CC2C(=O)NCCN2C2Cc3ccccc3C2)c1 (configuration not stated) | 0.3 | -6.4 | 9.9 | -5.7 | 4.9 | -0.6 | .
N#Cc1c(-c2cccnc2)c2c([nH]c1=S)CCCC2 | 1.4 | 3.8 | -1.8 | 5.1 | 44.5* | 3.5 | 31.5*
O=C(c1ccc(F)cc1)c1cc2ccccc2o1 | -7.9 | 2.1 | -8.6 | 1.2 | 0.7 | 2.8 | .
COC(=O)c1ccccc1NC(=O)NC1CCCC1 | 0.9 | 0.2 | 0.3 | -1.0 | 2.1 | 0.6 | .
Cc1ccc(C2CC2c2n[nH]c(=S)n2-c2cccc(C)c2)cc1 (configuration not stated) | -2.0 | -13.8 | -7.6 | 4.9 | 25.8* | -3.0 | 17.1
COc1ccc(OC)c2cc3ccccc3cc12 | -2.1 | 22.9 | 33.1 | 5.1 | 28.9* | 4.3 | 69.5*
Nc1cccc(Nc2ccccc2)c1 | -2.6 | -2.7 | 15.1 | 2.1 | -5.3 | 5.1 | .
O=C(O)CC(SCC(=O)Nc1ccc(S(=O)(=O)N2CCCC2)cc1)C(=O)O (configuration not stated) | -2.7 | 2.2 | 0.3 | 5.5 | 45.2* | 0.4 | 38.8*
Cc1nc2scc(-c3ccc(Cl)cc3)c2c(=O)n1N | -0.4 | -0.7 | -2.4 | -3.6 | -0.4 | -1.2 | .
Cc1c(Cl)cnc(NC(=O)COC(=O)/C=C/c2ccco2)c1Cl | 5.1 | 7.9 | 5.2 | 13.6 | 13.8 | 7.1 | .
CCOC(=O)C(Sc1nn(C)c(=S)s1)C(C)=O (configuration not stated) | 2.4 | 0.2 | 3.6 | 5.1 | 36.3* | 0.2 | 1.3
CCN(C(=O)CN1CCN(c2ccc(O)cc2)CC1)c1c(N)n(Cc2ccccc2)c(=O)[nH]c1=O | -0.8 | 17.1 | 3.2 | 7.2 | 27.5* | 5.9 | 9.4
Cc1cc(C)nc(SCC(=O)c2cc3ccccc3oc2=O)n1 | -2.9 | 4.3 | 1.2 | 5.8 | 25.2* | -1.6 | 8.3
CN(C)c1ccc(C(=S)N2CCN(Cc3ccccc3)CC2)cc1 | -2.3 | 2.4 | 0.0 | -6.2 | 55.2* | -1.5 | 64.2*
O=C(CSCc1cc(=O)[nH][nH]1)Nc1ccc(F)cc1 | 5.8 | 6.8 | 0.0 | 5.6 | 1.7 | 1.4 | .
O=C(c1ccco1)N1CCN(C(=O)c2ccc(-c3ccc([N+](=O)[O-])cc3)o2)CC1 | 4.3 | 7.1 | 17.0 | 25.4 | 30.2* | 1.5 | 27.1*
